The test system of test [1] is Staphylococcus aureus. Briefly: Antibacterial activity against multidrug resistant strains of Staphylococcus aureus assessed as minimum inhibitory concentration by alamar blue dye based broth microdilution method. The class given is functional.
Test [2] concerns HPAF-II. Briefly: Inhibition of cell migration in human HPAF-II cells at 1.25 uM measured upto 24 hrs by CMFDA dye staining based fluorescence assay. Type of test: functional. As to conditions: time hrs <=24. The essentials: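 Fluoroblok 96-well insert migration kinetics. HPAF-II cells were harvested at ~80% confluency, resuspended at 5 ×10^5 cells/mL in serum-free DMEM and stained with CellTracker CMFDA. Compound was present at a final 1.25 μM over 24 h. Run in triplicate, with untreated cells as control and NNGH as positive control.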

The subject of test [3] is HPAF-II. Briefly: Antiinvasive activity against human HPAF-II cells assessed as reduction in cell invasion at 1.25 uM measured upto 24 hrs by CMFDA dye staining based fluorescence assay. Type of test: functional. As to conditions: time hrs <=24. The essentials:
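Matrigel-coated invasion inserts with 8 μm pores. HPAF-II cells were harvested, resuspended in serum-free DMEM and labelled with CellTracker CMFDA. Compound was diluted in serum-free DMEM to a final 1.25 μM. Run in triplicate, with untreated cells as control and NNGH as positive control.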

The next test concerns the target Stromelysin-1 (Homo sapiens, UniProt P08254). Briefly: Inhibition of MMP-3 (unknown origin). The gist of the method: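 MMP-3 inhibition measured with a commercial MMP-3 drug discovery kit.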
A further test concerns Bacillus anthracis. The test is described as follows: Antibacterial activity against Bacillus anthracis assessed as minimum inhibitory concentration by alamar blue dye based broth microdilution method. Type of test: functional.
Test [4] deals with Panel NCI-60 (60 carcinoma cell lines). Briefly: Anticancer activity against human Panel NCI-60 (60 carcinoma cell lines) assessed as total growth inhibition at 1 to 10 uM measured after 48 hrs by SRB assay. Type of test: functional, cell-based. As to conditions: dose 1-10 µM. The gist of the method:
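NCI Developmental Therapeutics Program 60-human-tumour-cell-line five-dose screen, with total growth inhibition (TGI) as the end-point.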

The test system of test [5] is HPAF-II. The test is described as follows: Cytotoxicity against human HPAF-II cells assessed as reduction in cell viability at upto 50 uM by MTT assay. Type of test: functional, cell-based. As to conditions: dose microM <=50. The gist of the method: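 Vybrant MTT proliferation assay on HPAF-II cells harvested with 0.25% trypsin/0.53 mM EDTA, with viability checked after harvest. Compounds were tested up to 50 μM.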

The subject of test [6] is Staphylococcus aureus. The test is described as follows: Antibacterial activity against wild-type Staphylococcus aureus assessed as minimum inhibitory concentration by alamar blue dye based broth microdilution method. Type of test: functional.

In brackets after ≈: the same amount, converted by molar mass. Activity calls are given as the source filed them. The calls are words filed in the database; no cut-off is given here.

Chain of Stromelysin-1 (P08254 whole entry): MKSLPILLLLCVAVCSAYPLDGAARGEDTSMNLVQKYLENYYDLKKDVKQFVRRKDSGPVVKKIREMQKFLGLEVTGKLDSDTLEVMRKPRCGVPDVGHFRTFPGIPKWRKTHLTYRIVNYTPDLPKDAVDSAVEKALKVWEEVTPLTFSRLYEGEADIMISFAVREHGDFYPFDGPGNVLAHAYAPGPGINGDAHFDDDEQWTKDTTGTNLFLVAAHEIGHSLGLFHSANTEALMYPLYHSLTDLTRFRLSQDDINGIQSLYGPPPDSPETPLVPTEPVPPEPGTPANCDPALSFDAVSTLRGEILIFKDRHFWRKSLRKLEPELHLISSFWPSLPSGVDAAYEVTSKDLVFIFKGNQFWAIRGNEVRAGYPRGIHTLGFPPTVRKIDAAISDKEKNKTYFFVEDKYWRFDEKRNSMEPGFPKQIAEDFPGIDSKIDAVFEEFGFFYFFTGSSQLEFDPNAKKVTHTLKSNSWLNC

`CCCCCCC/C=C/[C@@H]1O[C@@]2(O)C(=O)C=C3C[C@H](O[C@@H]4O[C@H](CO)[C@@H](O)[C@H](O)[C@H]4O)C[C@H]3[C@@H]2C=C1C`: the MIC with Staphylococcus aureus [1], with Bacillus anthracis and in the test with Staphylococcus aureus [6] was 4 µg/mL (≈ 7.65 µM) throughout. This compound also came in with an inhibition at 1.25 µM in the test on HPAF-II [2] of 30%. Further, the outcome in the test on HPAF-II [3] and in the test on HPAF-II [5] was inactive. Moreover, on Stromelysin-1, the midpoint of inhibition, the IC50, lay at 50 µM. Besides, the outcome in test [4] was Active.

With `CCCCCCC/C=C/[C@@H]1O[C@]23C(=O)C[C@@]4(C[C@H](O[C@@H]5O[C@H](CO)[C@@H](O)[C@H](O)[C@H]5O)C[C@H]4[C@@H]2C=C1C)OC3=O`, the inhibition at 1.25 µM in the test on HPAF-II [2] worked out at 30%. Also, the result (in the test with HPAF-II [3]; in test [4]; in the test with HPAF-II [5]) was inactive.

For the compound `O=C(O)c1cn(C2CC2)c2cc(N3CCNCC3)c(F)cc2c1=O` [CIPROFLOXACIN], the MIC in the test with Bacillus anthracis stood at 0.064 µg/mL (≈ 0.193 µM).

As to `CCCCCCC/C=C/[C@@H]1O[C@@]2(O)C(=O)C=C3C[C@@H](O[C@@H]4O[C@H](CO)[C@@H](O)[C@H](O)[C@H]4O)C[C@H]3[C@@H]2C=C1C`, the MIC in the test on Staphylococcus aureus [1], with Bacillus anthracis and in the test with Staphylococcus aureus [6] was 17 µg/mL (≈ 32.5 µM) in each case.

(Values after ChEMBL document CHEMBL4842320, “Cryptic Biosynthesis of the Berkeleypenostatins from Coculture of Extremophilic Penicillium sp” (J Nat Prod, 2021).)
